Results on 19 compounds are retold here after ChEMBL document CHEMBL1136958, “Design and optimization of renin inhibitors: Orally bioavailable alkyl amines” (Bioorg Med Chem Lett, 2009).

Data set [1] in a line: Tmax in rat at 10 mg/kg, po and 2 mg/kg, iv. It counts as ADME, organism-based. The conditions noted are these: in vivo. The gist of the method:
(§1)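 Rats dosed with the fumarate salt at 10 mg/kg by oral route and 2 mg/kg intravenously. Plasma concentrations measured over time, and PK parameters derived from them.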

A short description of data set [2]: Cmax in rat at 10 mg/kg, po and 2 mg/kg, iv. The note with it: in vivo. It counts as ADME, organism-based. The gist of the method:
as §1

A short description of data set [3]: AUC (0 to t) in rat at 10 mg/kg, po and 2 mg/kg, iv. It counts as ADME, organism-based. The conditions noted are these: plasma. The gist of the method: as §1
A short description of data set [4]: AUC (infinity) in rat at 10 mg/kg, po and 2 mg/kg, iv. It counts as ADME, organism-based. The conditions noted are these: plasma. The gist of the method:
as §1

The nature of data set [5]: Clearance in rat at 2 mg/kg, iv. The note with it: in vivo. Set-up: dose 2 mg/kg, route intravenous. It counts as ADME, organism-based. In short, it runs like this: as §1
Data set [6] can be described thus: Oral bioavailability in rat at 10 mg/kg. It counts as ADME, organism-based. The note with it: in vivo. In short, it runs like this:
as §1

Data set [7] deals with Voltage-gated inwardly rectifying potassium channel KCNH2 (Homo sapiens, UniProt Q12809). The data set is described as follows: Inhibition of human ERG by patch clamp assay. (In patch-clamp work, channel activity is measured electrically.)
Data set [8] in a line: Terminal half life in dog. The note with it: in vivo, read-out: beta t1/2 (converted). It counts as ADME, organism-based, Canis lupus familiaris.
For data set [9], the species on record is Macaca fascicularis. The data set is described as follows: Terminal half life in cynomolgus monkey. The note with it: in vivo, read-out: beta t1/2 (converted).
A short description of data set [10]: Solubility in water. It counts as physicochemical.
Data set [11] can be described thus: Oral bioavailability in dog. It counts as ADME, organism-based, Canis lupus familiaris. The note with it: in vivo.
The test system of data set [12] is Macaca fascicularis. The experiment in a line: Oral bioavailability in cynomolgus monkey. The note with it: in vivo.
The nature of data set [13]: Half life in rat at 10 mg/kg, po and 2 mg/kg, iv. It counts as ADME, organism-based. The conditions noted are these: in vivo. In short, it runs like this: as §1
Data set [14] can be described thus: Volume of distribution at steady state in rat at 10 mg/kg, po and 2 mg/kg, iv. It counts as ADME, organism-based. The conditions noted are these: in vivo, read-out: Vdss.
A further data set concerns Rattus norvegicus. The data set is described as follows: Antihypertensive activity in double transgenic rat model assessed as reduction in blood pressure at 60 mg/kg, po administered on day 2 and day 3 after vehicle treatment on day 1. It counts as functional, organism-based. On the set-up: dose 60 mg/kg. The gist of the method: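 Telemetered double transgenic rats carrying human angiotensinogen and human renin genes (n = 4). Vehicle given on day 1 with blood pressure monitored over 24 h. Oral gavage at 60 mg/kg at t = 24 h and 48 h, with blood pressure followed continuously by telemetry.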

A short description of another data set: in vivo. The conditions noted are these: rat, po.
Data set [15] deals with T1, Renin (Homo sapiens, UniProt P00797).
T1 sequence (P00797 whole entry): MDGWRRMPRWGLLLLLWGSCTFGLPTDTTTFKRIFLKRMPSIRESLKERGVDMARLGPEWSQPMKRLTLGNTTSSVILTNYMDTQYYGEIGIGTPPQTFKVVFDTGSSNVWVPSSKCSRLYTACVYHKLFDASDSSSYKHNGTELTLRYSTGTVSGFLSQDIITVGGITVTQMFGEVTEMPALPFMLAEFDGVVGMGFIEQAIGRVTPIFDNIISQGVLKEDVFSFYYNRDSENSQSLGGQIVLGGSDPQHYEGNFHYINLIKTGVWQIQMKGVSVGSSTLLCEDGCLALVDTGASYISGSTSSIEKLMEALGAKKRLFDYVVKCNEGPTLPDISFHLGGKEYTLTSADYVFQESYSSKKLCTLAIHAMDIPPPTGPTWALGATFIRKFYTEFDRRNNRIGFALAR
The data set is described as follows: Inhibition of human recombinant renin in presence of human plasma by competitive radioimmunoassay. It counts as cell-free.

The target of data set [16] is T1, Renin. The experiment in a line: Inhibition of human recombinant renin.

Calls of active or inactive are those of the source. No cut-off for these calls is given here.

Sequence of Voltage-gated inwardly rectifying potassium channel KCNH2 (Q12809 whole entry): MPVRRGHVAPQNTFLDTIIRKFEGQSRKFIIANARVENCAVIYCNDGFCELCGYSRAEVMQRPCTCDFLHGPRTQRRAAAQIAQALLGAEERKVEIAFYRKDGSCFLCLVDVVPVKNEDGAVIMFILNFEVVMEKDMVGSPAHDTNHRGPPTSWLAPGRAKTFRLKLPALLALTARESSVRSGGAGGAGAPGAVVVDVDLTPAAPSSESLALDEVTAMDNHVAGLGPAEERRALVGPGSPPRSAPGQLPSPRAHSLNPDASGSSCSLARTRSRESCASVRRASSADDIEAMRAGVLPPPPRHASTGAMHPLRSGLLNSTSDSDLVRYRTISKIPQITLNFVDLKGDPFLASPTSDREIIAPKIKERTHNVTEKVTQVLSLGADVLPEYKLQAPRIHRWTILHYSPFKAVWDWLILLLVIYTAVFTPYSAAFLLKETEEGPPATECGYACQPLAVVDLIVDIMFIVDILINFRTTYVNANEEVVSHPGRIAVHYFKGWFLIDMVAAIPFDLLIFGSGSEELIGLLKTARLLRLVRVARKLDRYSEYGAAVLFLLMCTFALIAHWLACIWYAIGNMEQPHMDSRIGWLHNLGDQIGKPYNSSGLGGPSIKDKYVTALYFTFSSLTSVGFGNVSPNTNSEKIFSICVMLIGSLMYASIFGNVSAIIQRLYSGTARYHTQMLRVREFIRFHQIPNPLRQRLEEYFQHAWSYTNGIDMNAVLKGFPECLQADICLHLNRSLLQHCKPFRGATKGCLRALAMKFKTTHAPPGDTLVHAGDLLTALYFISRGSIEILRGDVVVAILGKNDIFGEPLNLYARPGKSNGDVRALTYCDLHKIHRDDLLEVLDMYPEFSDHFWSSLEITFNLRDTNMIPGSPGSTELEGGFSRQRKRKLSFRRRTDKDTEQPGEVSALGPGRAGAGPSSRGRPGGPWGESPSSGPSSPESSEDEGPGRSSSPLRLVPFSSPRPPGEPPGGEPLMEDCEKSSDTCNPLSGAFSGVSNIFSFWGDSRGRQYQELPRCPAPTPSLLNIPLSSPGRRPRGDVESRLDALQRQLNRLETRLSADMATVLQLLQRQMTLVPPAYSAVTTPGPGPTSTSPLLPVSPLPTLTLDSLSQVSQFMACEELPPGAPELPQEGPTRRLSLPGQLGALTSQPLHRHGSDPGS

The Tmax is the time from dosing to the highest level. The term Cmax denotes the maximum level reached in the sampled fluid or tissue. By AUC(0-t) is commonly meant the area under the concentration-time curve up to a stated or last time point. As usually defined, the AUC(0-inf) is total exposure, with the tail of the curve extrapolated. In general, clearance refers to the rate of elimination divided by the concentration. The bioavailability is the share of a dose that reaches the circulation, judged against a reference dose that is usually intravenous. Regarding `CNC[C@H](CC1CCCCC1)NC(=O)N1CCC[C@@H]([C@@](O)(CCCCOC)c2ccccc2)C1.O=C(O)/C=C/C(=O)O`, the Tmax in [1] turned out to be 2 h. In data set [2], this compound returned a Cmax of 101 ng/mL. In [3], this compound had an exposure AUC(0-t) of 547 ng·h/mL. Besides, the total exposure AUC(0-inf) in data set [4] is 689 ng·h/mL. Further, in data set [5], the clearance was found to be 66 mL/min/kg. The compound further returned a bioavailability in data set [6] of 33.6%.

The term IC50 denotes the concentration that inhibits the measured activity by half. In general, solubility refers to the concentration that dissolves in the medium under given conditions. For the compound `CNC[C@H](CC1CCCCC1)NC(=O)N1CCC[C@@H]([C@@](O)(CCCCOC)c2cccc(Cl)c2)C1.O=C(O)/C=C/C(=O)O`, the time of peak concentration (Tmax) in data set [1] was determined as 3.3 h. Further, the IC50 in data set [7] is above 30000 nM. Moreover, the half-life (in data set [8]; in the data set filed under Macaca fascicularis [9]) was 16 h each time. In [2], this compound came in with a Cmax of 73 ng/mL. The AUC(0-inf) in [4] came out at 530 ng·h/mL. For the same compound, in data set [5], the clearance worked out at 33 mL/min/kg. The bioavailability in data set [6] is 12.9%; in data set [11] it was 38%; in the data set on Macaca fascicularis [12], 17%. For the same compound, the solubility in data set [10] was above 1000 µg/mL.

Take `CNC[C@H](CC1CCCCC1)NC(=O)N1CCC[C@@H]([C@@](O)(CCCCOC)c2cccc(F)c2)C1.O=C(O)/C=C/C(=O)O`: the Tmax in [1] came out at 2.7 h. The Cmax in [2] is 83 ng/mL. The half-life in data set [13] is 9.6 h. Further, the AUC(0-t) in [3] turned out to be 433 ng·h/mL. Besides, in data set [4], the area under the curve AUC(0-inf) was 510 ng·h/mL. This compound also yielded a clearance in [5] of 59 mL/min/kg. Besides, in [6], the bioavailability came to 21.1%.

Consider `CCOCCCC[C@@](O)(c1ccccc1)[C@@H]1CCCN(C(=O)N[C@H](CNC)CC2CCCCC2)C1.O=C(O)/C=C/C(=O)O`, for which the Tmax in data set [1] turned out to be 3 h. The compound further yielded a Cmax in [2] of 135 ng/mL. In data set [13], this compound showed a half-life of 8.7 h. The same compound displayed an exposure AUC(0-t) in data set [3] of 745 ng·h/mL. In addition, in data set [4], the total exposure AUC(0-inf) came to 833 ng·h/mL. Further, the clearance in data set [5] came to 79 mL/min/kg. In addition, in [6], the bioavailability stood at 48.3%. Also, the Vd in [14] came to 55 L/kg.

Regarding `CNC[C@H](CC1CCCCC1)NC(=O)N1CCC[C@@H]([C@@](O)(CCCCOC)c2cccc(Cl)c2F)C1.O=C(O)/C=C/C(=O)O`, the time of peak concentration (Tmax) in data set [1] was found to be 4.3 h. This compound had a Cmax in data set [2] of 28 ng/mL. The compound also had a half-life in data set [13] of 8 h. The compound further displayed a total exposure AUC(0-inf) in data set [4] of 254 ng·h/mL. The same compound gave a clearance in [5] of 30 mL/min/kg. Besides, the bioavailability in data set [6] was 5.5%. The Vd in data set [14] turned out to be 16 L/kg.

With `CCOCCCO[C@@H](c1ccccc1)[C@@H]1CCCN(C(=O)N[C@H](CNC)CC2CCCCC2)C1.O=C(O)/C=C/C(=O)O`, in data set [1], the Tmax is 3 h. This compound had a Cmax in [2] of 91 ng/mL. The same compound gave a total exposure AUC(0-inf) in [4] of 882 ng·h/mL. In data set [5], the clearance amounted to 59 mL/min/kg. In data set [6], this compound came in with a bioavailability of 35.8%. The Vd in [14] stood at 22 L/kg.

For `COCCCC[C@@](O)(c1ccccc1)[C@@H]1CCCN(C(=O)N[C@H](CN)CC2CCCCC2)C1.O=C(O)/C=C/C(=O)O`, the Tmax in [1] came out at 2.3 h. The compound further came in with a Cmax in data set [2] of 28 ng/mL. Besides, the half-life in data set [13] was 5.1 h. The same compound returned an area under the curve AUC(0-t) in data set [3] of 221 ng·h/mL. For the same compound, the total exposure AUC(0-inf) in data set [4] was 192 ng·h/mL. In addition, in data set [5], the clearance turned out to be 46 mL/min/kg. This compound also yielded a bioavailability in data set [6] of 7.5%. Moreover, in [14], the Vd was 56 L/kg.

`CNC[C@H](CC1CCCCC1)NC(=O)N1CCC[C@@H]([C@@](O)(CCCCOC)c2cccc(Cl)c2)C1`: the outcome in the data set on Rattus norvegicus was Active.

On to `COCCCOc1cc(C[C@@H](C[C@H](N)[C@@H](O)C[C@H](C(=O)NCC(C)(C)C(N)=O)C(C)C)C(C)C)ccc1OC`, for which the bioavailability in the data set “in vivo” stood at 2.4%.

For the compound `CNC[C@H](CC1CCCCC1)NC(=O)N1CCC[C@@H]([C@@](O)(CCCCOC)c2ccccc2Cl)C1`, the half-maximal inhibitory concentration (IC50) on Renin [15] turned out to be 151 nM; at Renin [16] it was 7 nM.

Turning to `CCOCCCC[C@@](O)(c1ccccc1)[C@@H]1CCCN(C(=O)N[C@H](CN)CC2CCCCC2)C1`, the half-inhibitory concentration (IC50) on Renin [15] amounted to 490 nM; on Renin [16], 38 nM.

On to `CNC[C@H](CC1CCCCC1)NC(=O)N1CCC[C@@H]([C@@](O)(CCCCOC)c2cc(F)cc(Cl)c2)C1`, for which the IC50 on Renin [15] turned out to be 28 nM; at Renin [16] it was 0.9 nM.

As to `CCNC[C@H](CC1CCCCC1)NC(=O)N1CCC[C@@H]([C@@](O)(CCCCOC)c2cccc(Cl)c2)C1`, the IC50 at Renin [15] was determined as 154 nM; on Renin [16], 6 nM.

For `CNC[C@H](CC1CCCCC1)NC(=O)N1CCC[C@@H]([C@@](O)(CCCCOC)c2cccc(C)c2)C1`, the 50% inhibitory concentration (IC50) on Renin [15] amounted to 67 nM; on Renin [16], 2.5 nM.

Regarding `CCOCCCO[C@@H](c1ccccc1)[C@@H]1CCCN(C(=O)N[C@H](CNC)CC2CCCCC2)C1`, the 50% inhibitory concentration (IC50) on Renin [15] amounted to 447 nM; at Renin [16], 40 nM.

For the compound `CNC[C@H](CC1CCCCC1)NC(=O)N1CCC[C@@H]([C@@](O)(CCCCOC)c2cccc(OC)c2)C1`, the IC50 on Renin [15] was 88 nM; at Renin [16], 13 nM.

As for `COCCCOc1cc(C[C@@H](C[C@H](N)[C@@H](O)C[C@H](C(=O)NCC(C)(C)C(N)=O)C(C)C)C(C)C)ccc1OC.COCCCOc1cc(C[C@@H](C[C@H](N)[C@@H](O)C[C@H](C(=O)NCC(C)(C)C(N)=O)C(C)C)C(C)C)ccc1OC.O=C(O)/C=C/C(=O)O` [ALISKIREN FUMARATE], in data set [1], the Tmax amounted to 0.1 h. The compound also yielded a Cmax in data set [2] of 4 ng/mL. The same compound registered an AUC(0-inf) in [4] of 31 ng·h/mL. The compound also came in with a clearance in data set [5] of 55 mL/min/kg. This compound gave a bioavailability in data set [6] of 1.2%.

With `CNC[C@H](CC1CCCCC1)NC(=O)N1CCC[C@@H]([C@@](O)(CCCCOC)c2cccc(Br)c2)C1`, the concentration for half-maximal inhibition (IC50) on Renin [15] was found to be 12 nM; on Renin [16], 0.13 nM.

As to `CNC[C@H](CC1CCCCC1)NC(=O)N1CCC[C@@H]([C@@H](OCCCOC)c2cccc(Cl)c2F)C1`, the IC50 is 369 nM on Renin [15] and 39 nM on Renin [16].
